Each block holds one molecule with its values, some of them ahead of it.
Experiments:
[1] = system: OVA-specific IgG, IgG1, IgG2b; assay: Antibody response assay: serum OVA-specific IgG, IgG1, IgG2b by ELISA; type: in vivo, C57BL/6J mice; details: 14 days after a single immunization, i.m. with OVA, 10 mg/kg
Method in brief: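 Female 8-week C57BL/6J mice (ca. 20 g) injected i.m. on day 0 with 100 μg OVA (5 mg/kg) plus 200 μg (10 mg/kg) test compound in DMSO:Tween 80:saline (1:1:8); serum taken day 14. ELISA: plates coated with 5 μg/mL OVA overnight at 4 °C, blocked 1% BSA 1 h, serum (diluted in 1% BSA) 2 h, HRP anti-mouse IgG/IgG1/IgG2b 1 h RT, TMB, A450.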

[2] = system: adaptive immune response (CD4- and CD-8 dependent responses); assay: In vivo adjuvant activity on co-administration with OVA; design: species or system C57BL/6J mice; details: i.m. with OVA, 10 mg/kg
[3] = co-administered i.m. with ovalbumin (OVA); cited from earlier work
[4] = system: murine melanoma (B16-OVA); details: combination with checkpoint inhibitor anti-PD-L1, diprovocim/OVA i.m.; cited from earlier work
mTLR1/TLR2 = mTLR1/TLR2 (Mus musculus, UniProt Q9EPQ1+Q9QUN7); type: cell-based, mouse (C57BL/6J); details: mouse macrophages; for murine efficacy/activity in words: compared with diprovocim-1
hTLR1/TLR2 = hTLR1/TLR2 (Homo sapiens, UniProt O60603+Q15399); assay: Stimulated release of TNF-α from differentiated THP-1 cells; type: cell-based; details: text comment on Figure 3 data, compared with diprovocim-1
TLR1 = TLR1 (Homo sapiens, UniProt O60603+Q15399); type: cell-based; details: 5 nM; anti-TLR1 20 μg/mL, 1 h pretreatment
Method in brief: (§1)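 THP-1 cells PMA-differentiated (100 nM, 24 h) then rested 24 h in fresh RPMI/10% FBS. Cells pretreated 1 h with neutralizing anti-TLR1, anti-TLR2 or anti-TLR6 (20 μg/mL) before stimulation with 5 nM test compound; no-antibody wells as control. TNF-α release was the read-out.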

TLR2 = TLR2 (Homo sapiens, UniProt O60603+Q15399); type: cell-based; details: 5 nM; anti-TLR2 20 μg/mL, 1 h pretreatment
Method in brief: as §1

TLR4 = type: cell-based, mouse; details: 500 nM, diprovocim-X versus diprovocim-1

Chain of mTLR1/TLR2 (Q9EPQ1 26-795): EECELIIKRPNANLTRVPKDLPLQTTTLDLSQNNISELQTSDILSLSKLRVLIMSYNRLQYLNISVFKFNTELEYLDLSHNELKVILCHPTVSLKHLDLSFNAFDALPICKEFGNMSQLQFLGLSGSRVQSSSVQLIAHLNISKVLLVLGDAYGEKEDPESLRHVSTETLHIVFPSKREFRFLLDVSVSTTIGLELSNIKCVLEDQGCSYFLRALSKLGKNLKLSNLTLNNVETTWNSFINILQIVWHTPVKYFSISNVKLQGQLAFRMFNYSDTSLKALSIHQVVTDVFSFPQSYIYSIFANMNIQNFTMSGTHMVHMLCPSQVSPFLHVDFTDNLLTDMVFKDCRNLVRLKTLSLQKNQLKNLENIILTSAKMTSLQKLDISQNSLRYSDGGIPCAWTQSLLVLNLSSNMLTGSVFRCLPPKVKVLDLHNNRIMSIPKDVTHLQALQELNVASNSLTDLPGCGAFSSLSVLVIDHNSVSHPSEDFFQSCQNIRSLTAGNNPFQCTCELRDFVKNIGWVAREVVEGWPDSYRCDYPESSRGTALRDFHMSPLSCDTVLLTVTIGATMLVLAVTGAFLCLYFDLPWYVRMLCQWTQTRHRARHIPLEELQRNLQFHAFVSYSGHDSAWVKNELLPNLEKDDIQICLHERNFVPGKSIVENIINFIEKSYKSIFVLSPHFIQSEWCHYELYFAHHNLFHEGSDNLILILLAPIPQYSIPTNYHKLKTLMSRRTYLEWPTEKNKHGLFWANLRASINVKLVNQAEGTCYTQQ
Chain of mTLR1/TLR2 (Q9QUN7 25-784): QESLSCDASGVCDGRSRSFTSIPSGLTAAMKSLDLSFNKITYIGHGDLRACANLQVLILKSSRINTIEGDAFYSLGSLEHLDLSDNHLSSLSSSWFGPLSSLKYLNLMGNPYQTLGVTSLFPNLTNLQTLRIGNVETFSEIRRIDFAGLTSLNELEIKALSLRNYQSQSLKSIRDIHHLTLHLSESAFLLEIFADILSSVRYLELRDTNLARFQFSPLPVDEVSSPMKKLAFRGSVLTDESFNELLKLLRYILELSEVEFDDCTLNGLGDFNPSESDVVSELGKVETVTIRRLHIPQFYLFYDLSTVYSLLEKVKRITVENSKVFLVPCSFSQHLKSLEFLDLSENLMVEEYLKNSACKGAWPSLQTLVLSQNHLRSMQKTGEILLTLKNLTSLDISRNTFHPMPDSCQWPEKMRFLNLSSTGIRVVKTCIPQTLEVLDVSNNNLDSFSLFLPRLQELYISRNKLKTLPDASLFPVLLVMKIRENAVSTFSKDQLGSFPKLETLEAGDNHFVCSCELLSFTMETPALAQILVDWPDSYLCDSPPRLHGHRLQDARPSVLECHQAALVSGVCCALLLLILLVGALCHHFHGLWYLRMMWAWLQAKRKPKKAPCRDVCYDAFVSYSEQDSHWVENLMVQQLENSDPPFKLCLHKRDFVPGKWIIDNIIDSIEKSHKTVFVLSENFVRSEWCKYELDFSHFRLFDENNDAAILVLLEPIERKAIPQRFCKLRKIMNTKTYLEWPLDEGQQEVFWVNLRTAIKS
Chain of hTLR1/TLR2 (Q15399 25-786): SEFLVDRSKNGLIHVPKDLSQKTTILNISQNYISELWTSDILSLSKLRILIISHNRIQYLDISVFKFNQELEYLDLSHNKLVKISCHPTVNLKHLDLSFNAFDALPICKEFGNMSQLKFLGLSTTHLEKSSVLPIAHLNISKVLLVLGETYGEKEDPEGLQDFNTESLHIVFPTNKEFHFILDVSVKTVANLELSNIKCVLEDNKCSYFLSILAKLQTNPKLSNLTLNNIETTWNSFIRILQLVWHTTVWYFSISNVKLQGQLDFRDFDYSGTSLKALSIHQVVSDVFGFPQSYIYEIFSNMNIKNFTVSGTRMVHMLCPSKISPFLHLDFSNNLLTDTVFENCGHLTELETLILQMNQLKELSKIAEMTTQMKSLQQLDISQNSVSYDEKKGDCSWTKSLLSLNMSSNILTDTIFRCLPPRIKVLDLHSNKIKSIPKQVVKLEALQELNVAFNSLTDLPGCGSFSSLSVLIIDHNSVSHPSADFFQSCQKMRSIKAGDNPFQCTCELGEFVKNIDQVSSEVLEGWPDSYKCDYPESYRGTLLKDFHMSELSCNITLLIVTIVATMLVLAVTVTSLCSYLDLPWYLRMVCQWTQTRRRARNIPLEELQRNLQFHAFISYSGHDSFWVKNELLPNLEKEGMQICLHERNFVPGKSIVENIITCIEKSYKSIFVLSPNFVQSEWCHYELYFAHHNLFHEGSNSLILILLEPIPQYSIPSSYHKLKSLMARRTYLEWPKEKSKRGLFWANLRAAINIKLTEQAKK
Chain of hTLR1/TLR2 (O60603 21-784): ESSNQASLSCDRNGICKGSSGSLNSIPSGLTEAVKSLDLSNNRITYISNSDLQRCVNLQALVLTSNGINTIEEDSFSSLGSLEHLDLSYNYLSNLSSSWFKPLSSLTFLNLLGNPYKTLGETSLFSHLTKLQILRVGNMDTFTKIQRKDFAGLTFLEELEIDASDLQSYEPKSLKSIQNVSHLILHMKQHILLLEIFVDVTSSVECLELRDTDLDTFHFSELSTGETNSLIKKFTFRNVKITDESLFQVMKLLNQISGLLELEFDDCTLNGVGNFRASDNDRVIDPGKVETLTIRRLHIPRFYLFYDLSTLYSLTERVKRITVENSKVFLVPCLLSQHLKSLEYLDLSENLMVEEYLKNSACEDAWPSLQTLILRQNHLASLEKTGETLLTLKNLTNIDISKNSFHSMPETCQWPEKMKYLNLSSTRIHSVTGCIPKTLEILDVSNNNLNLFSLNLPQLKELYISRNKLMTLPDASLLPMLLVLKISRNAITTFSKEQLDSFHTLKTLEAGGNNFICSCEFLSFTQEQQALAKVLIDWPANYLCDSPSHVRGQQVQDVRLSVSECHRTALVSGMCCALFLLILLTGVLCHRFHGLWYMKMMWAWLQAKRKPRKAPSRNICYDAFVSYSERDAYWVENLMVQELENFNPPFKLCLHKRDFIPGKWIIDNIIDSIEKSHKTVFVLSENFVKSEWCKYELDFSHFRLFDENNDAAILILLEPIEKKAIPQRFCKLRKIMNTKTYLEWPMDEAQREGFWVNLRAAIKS
Chain of TLR1 (Q15399 25-786): as the sequence (Q15399 25-786) above
Chain of TLR1 (O60603 21-784): as the sequence (O60603 21-784) above
Chain of TLR2 (O60603 21-784): as above
Chain of TLR2 (Q15399 25-786): as the sequence (Q15399 25-786) above

Compound: O=C(N[C@H]1C[C@@H]1c1ccccc1)[C@@H]1CN(C(=O)c2ccc(C(=O)N3C[C@@H](C(=O)N[C@H]4C[C@@H]4c4ccccc4)[C@H](C(=O)N[C@H]4C[C@@H]4c4ccccc4)C3)cc2)C[C@H]1C(=O)N[C@H]1C[C@@H]1c1ccccc1 [compound 1]
- OVA-specific circulating antibodies (IgG, IgG1, IgG2b) [1]: strong responses
- adjuvant activity in mice [2]: comparable adjuvant activity
- adjuvant activity in mice [3]: effective adjuvant
- tumor response, B16-OVA [4]: eradicated tumors

Compound: CC(C)(C)OC(=O)NCCCCCCCCCCCCNC(=O)[C@@H]1CN(C(=O)c2ccc(C(=O)N3C[C@@H](C(=O)N[C@H]4C[C@@H]4c4ccccc4)[C@H](C(=O)N[C@H]4C[C@@H]4c4ccccc4)C3)cc2)C[C@H]1C(=O)N[C@H]1C[C@@H]1c1ccccc1 [compound 17, tert-Butyl (12-((3S,4S)-1-(4-((3S,4S)-3,4-bis(((1S,2R)-2-phenylcyclopropyl)carbamoyl)-pyrrolidine-1-carbonyl)benzoyl)-4-(((1S,2R)-2-phenylcyclopropyl)carbamoyl)pyrrolidine-3-carboxamido)dodecyl)carbamate]
- murine efficacy/activity in words (mTLR1/TLR2): did not display this increased or improved murine activity

Compound: C#CCCCCCCCCCCCCNC(=O)[C@@H]1CN(C(=O)c2ccc(C(=O)N3C[C@@H](C(=O)N[C@H]4C[C@@H]4c4ccccc4)[C@H](C(=O)N[C@H]4C[C@@H]4c4ccccc4)C3)cc2)C[C@H]1C(=O)N[C@H]1C[C@@H]1c1ccccc1 [compound 19, (3S,4S)-1-(4-((3S,4S)-3,4-Bis(((1S,2R)-2-phenylcyclopropyl)carbamoyl)pyrrolidine-1-carbonyl)-benzoyl)-N^3-((1S,2R)-2-phenylcyclopropyl)-N^4-(tetradec-13-yn-1-yl)pyrrolidine-3,4-dicarboxamide]
- response efficacy in words (hTLR1/TLR2): small improvement in the response efficacy

- murine efficacy/activity in words (mTLR1/TLR2): substantial increase in efficacy
Compound: O=C(NCCCCCCCCc1ccc(O)cc1)[C@@H]1CN(C(=O)c2ccc(C(=O)N3C[C@@H](C(=O)N[C@H]4C[C@@H]4c4ccccc4)[C@H](C(=O)N[C@H]4C[C@@H]4c4ccccc4)C3)cc2)C[C@H]1C(=O)N[C@H]1C[C@@H]1c1ccccc1 [compound 26, (3S,4S)-1-(4-((3S,4S)-3,4-Bis(((1S,2R)-2-phenylcyclopropyl)carbamoyl)pyrrolidine-1-carbonyl)-benzoyl)-N^3-(8-(4-hydroxyphenyl)octyl)-N^4-((1S,2R)-2-phenylcyclopropyl)pyrrolidine-3,4-dicarboxamide]

- murine efficacy/activity in words (mTLR1/TLR2): substantial increase in efficacy
Compound: Nc1ccc(CCCCCCCCNC(=O)[C@@H]2CN(C(=O)c3ccc(C(=O)N4C[C@@H](C(=O)N[C@H]5C[C@@H]5c5ccccc5)[C@H](C(=O)N[C@H]5C[C@@H]5c5ccccc5)C4)cc3)C[C@H]2C(=O)N[C@H]2C[C@@H]2c2ccccc2)cc1 [compound 27, (3S,4S)-N^3-(8-(4-Aminophenyl)octyl)-1-(4-((3S,4S)-3,4-bis(((1S,2R)-2-phenylcyclopropyl)-carbamoyl)pyrrolidine-1-carbonyl)benzoyl)-N^4-((1S,2R)-2-phenylcyclopropyl)pyrrolidine-3,4-dicarboxamide]

Compound: CC(C)(C)OC(=O)NCC(=O)OCCCCCCCCCCCCNC(=O)[C@@H]1CN(C(=O)c2ccc(C(=O)N3C[C@@H](C(=O)N[C@H]4C[C@@H]4c4ccccc4)[C@H](C(=O)N[C@H]4C[C@@H]4c4ccccc4)C3)cc2)C[C@H]1C(=O)N[C@H]1C[C@@H]1c1ccccc1 [compound 35, 12-((3S,4S)-1-(4-((3S,4S)-3,4-Bis(((1S,2R)-2-phenylcyclopropyl)carbamoyl)-pyrrolidine-1-carbonyl)benzoyl)-4-(((1S,2R)-2-phenylcyclopropyl)carbamoyl)-pyrrolidine-3-carboxamido)dodecyl-2-((tert-butoxycarbonyl)amino)acetate]
- fold more active than diprovocim-1 (mTLR1/TLR2; EC50 compared with diprovocim-1): 2 fold
- OVA-specific circulating antibodies (IgG, IgG1, IgG2b) [1]: strong responses
- adjuvant activity in mice [2]: matching or surpassing the in vivo activity of diprovocim-1
- dependence of TNF-α release on TLR1 (TLR1): dependent
- dependence of TNF-α release on TLR2 (TLR2): dependent
- efficacy as a TNF inducer in mouse macrophage cultures (TLR4): greater efficacy

- murine efficacy/activity in words (mTLR1/TLR2): modest increase in the efficacy
Compound: CC(C)(C)OC(=O)NCCOCCOCCOCCOCCC(=O)OCCCCCCCCCCCCNC(=O)[C@@H]1CN(C(=O)c2ccc(C(=O)N3C[C@@H](C(=O)N[C@H]4C[C@@H]4c4ccccc4)[C@H](C(=O)N[C@H]4C[C@@H]4c4ccccc4)C3)cc2)C[C@H]1C(=O)N[C@H]1C[C@@H]1c1ccccc1 [compound 55, 12-((3S,4S)-1-(4-((3S,4S)-3,4-Bis(((1S,2R)-2-phenylcyclopropyl)carbamoyl)pyrrolidine-1-carbonyl)benzoyl)-4-(((1S,2R)-2-phenylcyclopropyl)carbamoyl)pyrrolidine-3-carboxamido)-dodecyl 2,2-dimethyl-4-oxo-3,8,11,14,17-pentaoxa-5-azaicosan-20-oate]

Source: paper PMC9283309 (Journal of medicinal chemistry, 2022)
